Test results: ChEMBL document CHEMBL3044910, “Antifeedant activity of some pentacyclic triterpene acids and their fatty acid ester analogues” (2003)
The source made the active and inactive calls. The rule behind the calls is not given here.

What was measured:
Assay type in all cases: functional
Set-up in all cases: scale not given: the % may be the effect or the level left
Spodoptera litura [1] = test: Antifeedant activity against fourth-instar larval stage of Spodoptera litura reared on castor leaves assessed as decrease in food consumption at 150 ug/cm2 after 48 hr by no-choice leaf disk assay relative to untreated control
Method in brief: (§1)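 Larvae reared on fresh castor leaves at 27 ± 1 °C, 65 ± 5% RH, 14:10 light:dark; freshly molted fourth instars used. Treated leaf disks placed with larvae in Petri dishes; leaf area consumed in treated and control disks measured by planimeter. Percent protection corrected for control by Singh and Panth formula; mean with standard deviation reported.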

Spodoptera litura [2] = test: Antifeedant activity against fourth-instar larval stage of Spodoptera litura reared on castor leaves assessed as decrease in food consumption at 100 ug/cm2 after 48 hr by no-choice leaf disk assay relative to untreated control; method in brief: as §1
Spodoptera litura [3] = test: Antifeedant activity against fourth-instar larval stage of Spodoptera litura reared on castor leaves assessed as decrease in food consumption at 50 ug/cm2 after 48 hr by no-choice leaf disk assay relative to untreated control; method in brief: as §1
Spodoptera litura [4] = test: Antifeedant activity against fourth-instar larval stage of Spodoptera litura reared on castor leaves assessed as decrease in food consumption at 50 to 150 ug/cm2 measured after 48 hr by no-choice leaf disk assay relative to untreated control
Method in brief: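 Larvae reared on fresh castor leaves at 27 ± 1 °C, 65 ± 5% relative humidity, 14:10 light:dark; freshly molted fourth-instar larvae used. No-choice leaf disk test in Petri dish at 150, 100 and 50 µg/cm2. Leaf area consumed measured by planimeter at 6, 12, 24 and 48 h in treated and control disks. Percent protection corrected for control protection; mean with standard deviation.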

SMILES	Activity (Spodoptera litura [1])	Activity (Spodoptera litura [2])	Activity (Spodoptera litura [3]) [%]	Activity (Spodoptera litura [4]) [%]
CCCCCCCCCCCC(=O)O[C@H]1CC[C@]2(C)[C@H]3CC=C4[C@@H]5[C@@H](C)[C@H](C)CC[C@]5(C(=O)O)CC[C@@]4(C)[C@]3(C)CC[C@H]2C1(C)C [URS-12-ENE-28-CARBOXY-3BETA-DODECANOATE]	>50%	40%		
CCCCCCCCCCCCCCCC(=O)O[C@H]1CC[C@]2(C)[C@H]3CC=C4[C@@H]5CC(C)(C)CC[C@]5(C(=O)O)CC[C@@]4(C)[C@]3(C)CC[C@H]2C1(C)C [OLEAN-12-ENE-28-CARBOXY-3BETA-HEXADECANOATE]	>50%	40%	71	
CCCCCCCCCCCCCC(=O)O[C@H]1CC[C@]2(C)[C@H]3CC=C4[C@@H]5[C@@H](C)[C@H](C)CC[C@]5(C(=O)O)CC[C@@]4(C)[C@]3(C)CC[C@H]2C1(C)C [URS-12-ENE-28-CARBOXY-3BETA-TETRADECANOATE]	>50%	40%	>50	
CC1(C)CC[C@]2(C(=O)O)CC[C@]3(C)C(=CC[C@@H]4[C@@]5(C)CC[C@H](O)C(C)(C)[C@@H]5CC[C@]43C)[C@@H]2C1 [OLEANOLIC_ACID]	Active	40%		
CCCCCCCCCCCCCCCC(=O)O[C@H]1CC[C@]2(C)[C@H]3CC=C4[C@@H]5[C@@H](C)[C@H](C)CC[C@]5(C(=O)O)CC[C@@]4(C)[C@]3(C)CC[C@H]2C1(C)C	>50%	40%	>50	
C[C@H]1[C@H](C)CC[C@]2(C(=O)O)CC[C@]3(C)C(=CC[C@@H]4[C@@]5(C)CC[C@H](O)C(C)(C)[C@@H]5CC[C@]43C)[C@H]12 [URSOLIC ACID]	>50%	40%		
CCCCCCCCCCCCCCCCCC(=O)O[C@H]1CC[C@]2(C)[C@H]3CC=C4[C@@H]5[C@@H](C)[C@H](C)CC[C@]5(C(=O)O)CC[C@@]4(C)[C@]3(C)CC[C@H]2C1(C)C [URS-12-ENE-28-CARBOXY-3BETA-OCTADECANOATE]	>50%	40%	74	
C/C=C(\C)C(=O)O[C@H]1C[C@@H](OC(C)=O)[C@@]2(C(=O)OC)CO[C@H]3[C@@H](O)[C@@](C)([C@]45O[C@@]4(C)[C@H]4C[C@@H]5O[C@@H]5OC=C[C@@]54O)[C@H]4[C@]1(CO[C@]4(O)C(=O)OC)[C@@H]32 [AZADIRACTIN]	>50%	40%		81
CCCCCCCCCCCCCCCCCC(=O)O[C@H]1CC[C@]2(C)[C@H]3CC=C4[C@@H]5CC(C)(C)CC[C@]5(C(=O)O)CC[C@@]4(C)[C@]3(C)CC[C@H]2C1(C)C	Active	Active		
